# Experimental data as given in ChEMBL document CHEMBL5131497, “Design, Synthesis, and Characterization of TNP-2198, a Dual-Targeted Rifamycin-Nitroimidazole Conjugate with Potent Activity against Microaerophilic and Anaerobic Bacterial Pathogens” (J Med Chem, 2022).
# Legend:
# Syrian golden hamster = experiment: Antibacterial activity against Clostridioides difficile UNT-103-1 infected in Syrian hamster assessed as mortality at 20 mg/kg, po administered once a daily for 5 days after 18 hrs post 10 mg/kg clindamycin treatment and measured upto 21 days; type: functional, Mesocricetus auratus; conditions: time <= 21 day
# Method in brief: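 Male Golden Syrian hamsters (80-90 g), housed singly, were gavaged with C. difficile UNT103-1 grown in sporulation medium broth and diluted to OD600 1 in prereduced broth. […] From 18 h later, drug or vehicle was given by oral gavage once daily for 5 days. Survival was recorded through day 21.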
# Helicobacter pylori = experiment: Antibacterial activity against Helicobacter pylori infected in C57/BL6 mouse assessed as bacterial load in stomach at 10 mg/kg administered twice daily via oral gavage starting from 7 days post inoculation and administered for 7 days (reference value: 5.25 log10CFU); type: functional; conditions: time 7 day
Structure (SMILES),Activity (Syrian golden hamster),Activity (Helicobacter pylori)
CN[C@H](CC(C)C)C(=O)N[C@H]1C(=O)N[C@@H](CC(N)=O)C(=O)N[C@H]2C(=O)N[C@H]3C(=O)N[C@H](C(=O)N[C@H](C(=O)O)c4cc(O)cc(O)c4-c4cc3ccc4O)[C@H](O)c3ccc(c(Cl)c3)Oc3cc2cc(c3O[C@@H]2O[C@H](CO)[C@@H](O)[C@H](O)[C@H]2O[C@H]2C[C@](C)(N)[C@H](O)[C@H](C)O2)Oc2ccc(cc2Cl)[C@H]1O [VANCOMYCIN],80%,
CC[C@H]1OC(=O)[C@H](C)[C@@H](O[C@H]2C[C@@](C)(OC)[C@@H](O)[C@H](C)O2)[C@H](C)[C@@H](O[C@@H]2O[C@H](C)C[C@H](N(C)C)[C@H]2O)[C@](C)(OC)C[C@@H](C)C(=O)[C@H](C)[C@@H](O)[C@]1(C)O [CLARITHROMYCIN],,2.85 log10CFU
